Results reported in ChEMBL document CHEMBL1240328, “Selective compounds define Hsp90 as a major inhibitor of apoptosis in small-cell lung cancer” (Nat Chem Biol, 2007).
Calls of active or inactive are those of the source.

How the values were obtained:
[1] = target: Heat shock protein HSP 90-beta (Homo sapiens) (UniProt P08238); experiment: Inhibition of HSP90-mediated antiapoptotic activity in human H69AR cells assessed as induction of cell growth arrest at 10 after 96 hrs by propidium iodide staining-based flow cytometry
[2] = target: Heat shock protein HSP 90-beta (Homo sapiens) (UniProt P08238); experiment: Inhibition of HSP90-mediated proliferation of human NCI-H69 cells at 0.3 to 0.5 uM after 72 to 96 hrs by intracellular ATP level assay
[3] = Drug level in tumor of human NCI-N417 cell-xenograft athymic mouse model at 75 mg/kg, ip administered as single dose after 3 hrs by HPLC/MS/MS analysis; type: ADME, organism-based, Neoplasm; design: dose 75 mg/kg, route intraperitoneal; details: in vivo
Procedure, shortened: (§1)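 Nude mice bearing NCI-N417 xenografts received a single i.p. dose of 75 mg kg–1. Animals (n = 3) were killed at set times from 3 to 36 h. Tumors and brains were harvested and halved, and tumor drug content was quantified by HPLC/MS/MS.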

[4] = Drug level in tumor of human NCI-N417 cell-xenograft athymic mouse model at 75 mg/kg, ip administered as single dose after 6 hrs by HPLC/MS/MS analysis; type: ADME, organism-based, Neoplasm; design: dose 75 mg/kg, route intraperitoneal; details: in vivo; procedure, shortened: as §1
[5] = target: Heat shock protein HSP 90-beta (Homo sapiens) (UniProt P08238); experiment: Binding affinity to HSP90 in human SKBR3 cells after 24 hrs by fluorescence polarization assay; details: SK-BR-3
[6] = target: Heat shock protein HSP 90-beta (Homo sapiens) (UniProt P08238); experiment: Inhibition of HSP90-mediated proliferation of human NCI-H526 cells at 0.3 to 0.5 uM after 72 to 96 hrs by sulforhodamine B assay; type: cell-based
[7] = target: Heat shock protein HSP 90-beta (Homo sapiens) (UniProt P08238); experiment: Inhibition of HSP90 in chemo-resistant human H69AR cells at 100 uM after 24 hrs by fluorescence polarization assay; type: cell-based
Procedure, shortened: (§2)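 Competitive fluorescence polarization in lysates of H69AR, SKI-AC3 and WBA cells, prepared in HFB buffer pH 7.3 and normalized to Hsp90. Tracer was 3 nM Cy3B-geldanamycin, with incubation for 24 h at 4 °C. EC50 was defined as 50% tracer displacement.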

[8] = Drug level in tumor of human NCI-N417 cell-xenograft athymic mouse model at 75 mg/kg, ip administered as single dose after 36 hrs by HPLC/MS/MS analysis; type: ADME, organism-based, Neoplasm; design: dose 75 mg/kg, route intraperitoneal; details: in vivo; procedure, shortened: as §1
[9] = target: Heat shock protein HSP 90-beta (Homo sapiens) (UniProt P08238); experiment: Binding affinity to HSP90 in human NCI-H146 cells after 24 hrs by fluorescence polarization assay; type: cell-based
[10] = Drug level in tumor of human NCI-N417 cell-xenograft athymic mouse model at 75 mg/kg, ip administered as single dose after 24 hrs by HPLC/MS/MS analysis; type: ADME, organism-based, Neoplasm; design: dose 75 mg/kg, route intraperitoneal; details: in vivo; procedure, shortened: as §1
[11] = target: Heat shock protein HSP 90-beta (Homo sapiens) (UniProt P08238); experiment: Inhibition of HSP90-mediated proliferation of human SKBR3cells after 72 hrs by sulforhodamine B assay
[12] = target: Heat shock protein HSP 90-beta (Homo sapiens) (UniProt P08238); experiment: Inhibition of HSP90-mediated proliferation of human NCI-H510 cells at 0.3 to 0.5 uM after 72 to 96 hrs by intracellular ATP level assay
NCI-H417 [13] = experiment: Anticancer activity against human NCI-N417 cells xenografted in athymic mouse assessed as decrease in tumor Akt activity at 75 mg/kg, ip administered daily for 5 consecutive days measured after 6 hrs post last dose by immunohistochemistry; type: functional, organism-based; design: dose 75 mg/kg
[14] = target: Heat shock protein HSP 90-beta (Homo sapiens) (UniProt P08238); experiment: Binding affinity to HSP90 in human NCI-H69 cells after 24 hrs by fluorescence polarization assay
[15] = target: Heat shock protein HSP 90-beta (Homo sapiens) (UniProt P08238); experiment: Inhibition of HSP90 in chemo-resistant human SKI-AC3 cells at 100 uM after 24 hrs by fluorescence polarization assay; type: cell-based; procedure, shortened: as §2
[16] = target: Heat shock protein HSP 90-beta (Homo sapiens) (UniProt P08238); experiment: Binding affinity to HSP90 in human NCI-N417 cells after 24 hrs by fluorescence polarization assay; type: cell-based; details: NCI-H417
[17] = target: Heat shock protein HSP 90-beta (Homo sapiens) (UniProt P08238); experiment: Binding affinity to HSP90 in human NCI-H526 cells after 24 hrs by fluorescence polarization assay; type: cell-based
NCI-H417 [18] = experiment: Anticancer activity against human NCI-N417 cells xenografted in ip dosed athymic mouse assessed as tumor caspase-3 cleavage administered daily for 5 consecutive days measured after 12 hrs post last dose by immunohistochemistry; type: functional, organism-based
Procedure, shortened: (§3)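 Nude athymic (nu/nu) mice carrying NCI-N417 xenografts (cells injected with Matrigel), treated once tumors were 7–9 mm in diameter. Dosing was five consecutive daily i.p. doses of 100 mg kg–1, and mice were killed 12 h after the last dose (n = 2). Tumors were analyzed by immunohistochemistry for cleaved caspase-3, Ki-67 and p-Akt, with vehicle-treated tumors as comparison.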

[19] = target: Heat shock protein HSP 90-beta (Homo sapiens) (UniProt P08238); experiment: Inhibition of HSP90-mediated antiapoptotic activity in human WBA cells assessed as induction of cell growth arrest at 10 after 96 hrs by propidium iodide staining-based flow cytometry
NCI-H417 [20] = experiment: Anticancer activity against human NCI-N417 cells xenografted in ip dosed athymic mouse assessed as decrease in tumor Akt activity administered daily for 5 consecutive days measured after 12 hrs post last dose by immunohistochemistry; type: functional, organism-based; procedure, shortened: as §3
[21] = target: Heat shock protein HSP 90-beta (Homo sapiens) (UniProt P08238); experiment: Binding affinity to HSP90 in human NCI-H187 cells after 24 hrs by fluorescence polarization assay
[22] = target: Heat shock protein HSP 90-beta (Homo sapiens) (UniProt P08238); experiment: Binding affinity to HSP90 in human NCI-H510 cells after 24 hrs by fluorescence polarization assay; type: cell-based
[23] = target: Heat shock protein HSP 90-beta (Homo sapiens) (UniProt P08238); experiment: Inhibition of HSP90-mediated proliferation of human NCI-H209 cells at 0.3 to 0.5 uM after 72 to 96 hrs by intracellular ATP level assay
NCI-H417 [24] = experiment: Anticancer activity against human NCI-N417 cells xenografted in athymic mouse assessed as decrease in tumor Akt activity at 75 mg/kg, ip administered as single dose measured after 36 hrs post dose by Western blot
[25] = target: Heat shock protein HSP 90-beta (Homo sapiens) (UniProt P08238); experiment: Inhibition of HSP90-mediated proliferation of human NCI-H187 cells at 0.3 to 0.5 uM after 72 to 96 hrs by intracellular ATP level assay
[26] = target: Heat shock protein HSP 90-beta (Homo sapiens) (UniProt P08238); experiment: Inhibition of HSP90-mediated proliferation of human NCI-N417 cells at 0.3 to 0.5 uM after 72 to 96 hrs by sulforhodamine B assay; type: cell-based; details: NCI-H417
[27] = Drug level in tumor of human NCI-N417 cell-xenograft athymic mouse model at 75 mg/kg, ip administered as single dose after 8 hrs by HPLC/MS/MS analysis; type: ADME, organism-based, Neoplasm; design: dose 75 mg/kg, route intraperitoneal; details: in vivo; procedure, shortened: as §1
[28] = target: Heat shock protein HSP 90-beta (Homo sapiens) (UniProt P08238); experiment: Binding affinity to HSP90 in human NCI-H209 cells after 24 hrs by fluorescence polarization assay; type: cell-based
[29] = target: Heat shock protein HSP 90-beta (Homo sapiens) (UniProt P08238); experiment: Inhibition of HSP90-mediated antiapoptotic activity in human SKI-AC3 cells assessed as induction of cell growth arrest at 10 after 96 hrs by propidium iodide staining-based flow cytometry
[30] = Drug level in tumor of human NCI-N417 cell-xenograft athymic mouse model at 75 mg/kg, ip administered as single dose after 12 hrs by HPLC/MS/MS analysis; type: ADME, organism-based, Neoplasm; design: dose 75 mg/kg, route intraperitoneal; details: in vivo; procedure, shortened: as §1
[31] = target: Heat shock protein HSP 90-beta (Homo sapiens) (UniProt P08238); experiment: Inhibition of HSP90-mediated proliferation of human NCI-H146 cells at 0.3 to 0.5 uM after 72 to 96 hrs by intracellular ATP level assay
NCI-H417 [32] = experiment: Anticancer activity against human NCI-N417 cells xenografted in athymic mouse assessed as tumor growth inhibition at nontoxic dose administered ip daily for 5 consecutive days measured on day 20 post tumor implantation; type: functional, organism-based
Procedure, shortened: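 Nude athymic mice (n = 4) bearing NCI-N417 tumors of V = 50–90 mm3 were dosed i.p. and tumor growth was monitored. Results are given as mean ± s.d.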

[33] = target: Heat shock protein HSP 90-beta (Homo sapiens) (UniProt P08238); experiment: Inhibition of HSP90 in chemo-resistant human WBA cells at 100 uM after 24 hrs by fluorescence polarization assay; type: cell-based; procedure, shortened: as §2

Sequence of Heat shock protein HSP 90-beta (Homo sapiens) (P08238 whole entry): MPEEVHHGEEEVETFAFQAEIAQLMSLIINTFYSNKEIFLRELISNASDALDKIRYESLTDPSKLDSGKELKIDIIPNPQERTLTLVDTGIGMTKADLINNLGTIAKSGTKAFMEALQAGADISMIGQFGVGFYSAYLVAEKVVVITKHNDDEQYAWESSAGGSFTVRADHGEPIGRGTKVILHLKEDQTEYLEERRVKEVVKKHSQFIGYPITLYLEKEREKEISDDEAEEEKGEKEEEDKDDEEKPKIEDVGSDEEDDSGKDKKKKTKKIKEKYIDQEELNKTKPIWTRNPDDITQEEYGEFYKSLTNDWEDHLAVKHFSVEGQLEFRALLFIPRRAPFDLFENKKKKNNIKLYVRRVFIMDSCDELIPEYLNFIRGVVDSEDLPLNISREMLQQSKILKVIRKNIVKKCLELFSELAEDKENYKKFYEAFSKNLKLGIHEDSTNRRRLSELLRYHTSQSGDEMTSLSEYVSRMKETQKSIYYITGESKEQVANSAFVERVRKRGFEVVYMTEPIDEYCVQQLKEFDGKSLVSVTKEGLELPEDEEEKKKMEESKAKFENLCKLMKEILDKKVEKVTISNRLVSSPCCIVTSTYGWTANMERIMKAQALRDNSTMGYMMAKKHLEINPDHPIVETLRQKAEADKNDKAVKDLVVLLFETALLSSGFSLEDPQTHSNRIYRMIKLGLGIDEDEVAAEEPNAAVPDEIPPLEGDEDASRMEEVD

CC(C)NCCCn1c(Sc2cc3c(cc2I)OCO3)nc2c(N)ncnc21 [PU-H71]
Active: Drug uptake [3] | Drug uptake [4] | Drug uptake [8] | Drug uptake [10] | Drug uptake [27] | Drug uptake [30]
50%: inhibition [2] | inhibition [6] | inhibition [12] | inhibition [23] | inhibition [25] | inhibition [26] | inhibition [31]
active: Activity [1] | Activity [5] | inhibition [7] | Activity [9] | inhibition [11] | Activity (NCI-H417 [13]) | Activity [14] | inhibition [15] | Activity [16] | Activity [17] | Activity (NCI-H417 [18]) Dose-dependent effect | Activity [19] | inhibition (NCI-H417 [20]) Dose-dependent effect | Activity [21] | Activity [22] | Activity (NCI-H417 [24]) | Activity [28] | Activity [29] | inhibition (NCI-H417 [32]) | inhibition [33]
